Compound activity as filed in PubChem.
Compounds with a hit are over-represented: about 2.5% of the library has one in this group of screens.
SENP8 block-1 – inhibitors of human SENP8 protease | 1.2% of 330,000 active | inhibition, % at 10 µM | AID 2540 | Q96LD8 | purified SENP8, Z-RLRGG-aminoluciferin cleavage, luminescence; in the data active = inhibition above about 50%
SENP8 block-2 – blocks human SENP8 cleavage of Nedd8 substrate. recombinant SENP8, Nedd8 substrate fluorescence. inhibition, % at 20 µM. 0.64% of 360,000 active; in the data active = inhibition mostly above about 40%, no sharp cut-off; inactive = mostly below about 27%
SENP1 FRET inh – inhibitors of human SENP1 SUMO protease catalytic domain | recombinant SENP1 catalytic domain, CyPet-SUMO1-YPet FRET cleavage | inhibition, % at 10 µM | 0.21% of 360,000 active | Q9P0U3;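 active = inhibition at least 30% at 10 µM, raw YFP signal under a set limit, fluorescence ratio 0.5 to 1.5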;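 also: 0% = enzyme with DMSO and 100% = no enzyme wells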
Target sequence (Q9P0U3 419-644 limits assumed): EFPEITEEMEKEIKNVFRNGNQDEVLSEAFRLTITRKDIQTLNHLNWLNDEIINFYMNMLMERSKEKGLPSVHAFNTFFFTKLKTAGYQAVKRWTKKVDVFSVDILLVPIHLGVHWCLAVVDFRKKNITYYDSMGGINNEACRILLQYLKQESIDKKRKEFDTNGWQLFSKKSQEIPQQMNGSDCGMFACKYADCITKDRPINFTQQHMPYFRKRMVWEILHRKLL
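Assay system – human recombinant His6-tagged SENP1 catalytic domain enzyme · Input – SENP1 enzyme, 20 pM final · Buffer or medium – Tris pH 8 buffer plus EDTA, NaCl, BME, BSA, NP40, catalase · Schedule – 50 min reaction at room temperature · Technique – FRET read of cyan and yellow fluorescence · Control set – no-enzyme wells low, DMSO-plus-enzyme wells high control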
SENP7 block – blocks the human protease SENP7 | 1.5% of 330,000 active | recombinant SENP7, Z-RLRGG-aminoluciferin luminescence, 40 min | AID 434973 | inhibition, % at 5 µM;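 active = inhibition above about 50% at the single test dose, limit read from the data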;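 also: plate controls were DMSO with enzyme for no effect and no enzyme buffer wells for full effect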
Target sequence (Q9BQF6 706-1050 limits assumed): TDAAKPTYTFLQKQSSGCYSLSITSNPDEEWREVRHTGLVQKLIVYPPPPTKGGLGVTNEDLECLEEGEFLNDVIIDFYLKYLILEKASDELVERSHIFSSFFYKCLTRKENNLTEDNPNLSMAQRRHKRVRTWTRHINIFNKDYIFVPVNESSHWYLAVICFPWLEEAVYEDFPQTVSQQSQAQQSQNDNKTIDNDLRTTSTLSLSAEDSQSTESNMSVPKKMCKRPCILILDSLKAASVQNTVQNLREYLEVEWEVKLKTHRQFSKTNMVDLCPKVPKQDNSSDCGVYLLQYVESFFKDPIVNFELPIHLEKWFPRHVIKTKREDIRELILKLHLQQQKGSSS
SENP6 block – SENP6 protease inhibition | inhibition, % at 10 µM | AID 2599 | Q9GZR1 | Recombinant SENP6 catalytic domain, aminoluciferin luminescence | 1.8% of 330,000 active;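 active = inhibition above about 50% at the single tested dose, limit read from the data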;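 also: plate controls were DMSO wells with enzyme for no effect and DMSO wells lacking enzyme for full effect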
SENP8 confirm – human SENP8 inhibition, confirmed | shares compounds with SENP7 block | Recombinant SENP8, Z-RLRGG-aminoluciferin luminescence, 60 min | inhibition, % at 12.5 µM | 40% of 6,200 active | AID 488912;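 active = mean inhibition across replicates above about 50%, limit read from the data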
SENP6 confirm – human SENP6 inhibition, confirmed. shares compounds with SENP7 block. recombinant SENP6, Z-RLRGG-aminoluciferin luminescence. inhibition, % at 12.5 µM. 58% of 6,200 active. AID 488915
SENP7 conf – human SENP7 inhibition, confirmed. recombinant SENP7, Z-RLRGG-aminoluciferin luminescence, 40 min. shares compounds with SENP7 block. inhibition, % at 12.5 µM. AID 488917. 69% of 6,200 active
Casp3 SENP sel – inhibits human caspase-3 in SENP selectivity test; inhibition, % at 12.5 µM; shares compounds with SENP7 block; purified caspase-3, Z-DEVD-aminoluciferin luminescence, 60 min; 60% of 6,200 active;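 active = mean inhibition above about 50%, limit read from the data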;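 also: plate controls were enzyme with DMSO for no effect and wells without caspase-3 for full effect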
Luc interf – interferes with luciferase luminescence in SENP counter-screen; shares compounds with SENP7 block; inhibition, % at 12.5 µM; 39% of 6,200 active; AID 488919; Pre-incubated SENP8/Z-RLRGG-aminoluciferin, luciferase luminescence interference;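 active = mean inhibition above about 50% when retested at one dose, limit read from the data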;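 also: plate controls were DMSO wells with completed reaction for no effect and substrate without enzyme for full effect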
An asterisk follows results filed as active; i = inactive; / = no result shown.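 The calls were made as follows, unless noted: active = mean inhibition above about 50% in the one-dose retest (limit read from the data); inactive = the rest.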

SMILES	SENP8 block-1	SENP8 block-2	SENP1 FRET inh	SENP7 block	SENP6 block	SENP8 confirm	SENP6 confirm	SENP7 conf	Casp3 SENP sel	Luc interf
CC1C(=O)NN=C1C(=O)N/N=C\c1ccc(O)cc1O (centres undefined)	61*	8	-26	75*	71*	68*	65*	87*	89*	24
CN1CCN(c2ncnc3c2ncn3[C@H]2CN(C)C[C@@H](CO)O2)CC1	/	18	1	/	/	/	/	/	/	/
N/C(=N\N=C\c1ccc(Br)o1)c1nonc1N	31	17	0	36	48	/	/	/	/	/
COC(=O)c1cc(Cl)c(NC(=O)/C=C/c2ccc(OC)cc2)cc1OC	-14	-360	-1	-5	-4	/	/	/	/	/
Cc1cc(NS(=O)(=O)c2ccc(NC(=O)c3cnc4scc(C)n4c3=O)cc2)nc(C)n1	10	-254	1	8	11	/	/	/	/	/
Cc1csc(NC(=O)C2(C)CCN2C(=O)C(C)C)c1C#N (centres undefined)	/	13	0	/	/	/	/	/	/	/
c1ccc(-c2nnc(-c3ccccc3)nn2)cc1	83*	28	0	96*	88*	8	13	26	36	29
CCCCN(C)C(=O)c1ccc(Nc2nc(C(N)Cc3ccc(C(F)(F)F)cc3)cs2)nc1 (centres undefined)	/	-149	-11	/	/	/	/	/	/	/
COc1cccc(OCc2ccc(Cl)cc2)c1C#N	93*	14	0	97*	91*	84*	96*	100*	88*	41
O=C(COC(=O)c1cc(S(=O)(=O)N2CCCCC2)ccc1N1CCOCC1)c1ccc(F)cc1	1	12	1	-3	7	/	/	/	/	/
O=C(Nc1ccc(F)cc1F)c1ccc2c(c1)OCCO2	78*	3	3	89*	89*	8	82*	98*	93*	56*
O=C(Nc1ccccc1)Nc1ccc2ocnc2c1	58*	-12	2	76*	31	4	64*	88*	84*	45
COc1ccccc1-c1nnc(Nc2nc3c(OC)cccc3s2)o1	-30	-316	-48	76*	34	-17	-11	32	49	44
O=[N+]([O-])c1ccc(O)c(N=Cc2sc3ccccc3c2O)c1	/	-108	-48	/	/	/	/	/	/	/
CC(=O)c1ccc2c(c1)C1C=CCC1C(C(=O)O)N2 (centres undefined)	11	13	16	3	8	/	/	/	/	/
Cc1cc(C)cc(NC(=O)Nc2ccc3ccccc3n2)c1	2	19	2	3	2	/	/	/	/	/
COc1cccc(C(C(=O)NCc2ccccc2)N2CCN(C(=O)C3CCCO3)CC2)c1OC (centres undefined)	/	28	2	/	/	/	/	/	/	/
COc1ccc(/C=N/Nc2ccc(C(=O)O)cc2)cc1OC	82*	-269	1	86*	95*	89*	88*	99*	90*	83*
O=C(Nc1cccc([N+](=O)[O-])c1)c1ccc2c(c1)OCCO2	63*	8	1	75*	72*	68*	70*	93*	72*	80*
CCc1ccc(C2CC(c3ccco3)=NN2S(C)(=O)=O)cc1 (centres undefined)	89*	22	-8	92*	94*	96*	97*	102*	96*	92*
O=C(NC(=O)c1ccccc1O)c1ccc(C(F)(F)F)cc1	71*	30	1	78*	76*	76*	75*	84*	84*	8
O=C(c1cc(-c2ccc(Cl)cc2Cl)on1)N1CCCC1	78*	10	0	75*	87*	-8	45	51*	30	48
N#C/C(=C(/O)CSc1ccccn1)c1nc2ccccc2s1	6	-8	-37	-6	8	/	/	/	/	/
c1csc(-c2nnc(N3CCCCCC3)c3ccccc23)c1	-9	-22	-2	-4	-6	/	/	/	/	/
Oc1[nH]c2ccccc2c1N=Nc1ccccc1F	3	24	-2	75*	41	16	11	35	20	11
SMILES	SENP8 block-1	SENP8 block-2	SENP1 FRET inh	SENP7 block	SENP6 block	SENP8 confirm	SENP6 confirm	SENP7 conf	Casp3 SENP sel	Luc interf
O=C(Nc1ccc(F)cc1)C(=O)c1c(O)[nH]c2ccc([N+](=O)[O-])cc12	53*	36	3	4	75*	66*	68*	91*	74*	36
CC(=O)OCCCNc1cc(Sc2ccc(Cl)cc2)c2nonc2c1[N+](=O)[O-]	/	17	-14	/	/	/	/	/	/	/
Cc1cc(C(=O)COC(=O)c2ccc(O)cc2)c(C)n1CC1CCCO1 (centres undefined)	26	12	1	2	54*	54*	49	83*	67*	41
CCN(CC)S(=O)(=O)c1ccc(C)c(NC(=O)COC(=O)C=C(C)C)c1	-5	27	0	6	56*	-6	-9	-3	6	3
O=C(Nc1ccc(F)c(F)c1)c1ccc2c(c1)OCO2	67*	5	1	-5	71*	73*	74*	91*	76*	48
Cc1ccc(CN=C2Nc3ccccc3CS2)cc1	83*	14	1	88*	89*	91*	91*	100*	84*	83*
CCc1nnc(NC(=O)CN2CCOCC2)s1	-7	4	0	99*	-15	11	6	5	1	4
Cc1cccc(C)c1NC(=O)CNC(=O)c1c(-c2ccccc2)noc1C	-11	4	3	-11	-11	/	/	/	/	/
Cn1ccs/c1=N\C(=O)Nc1cccc(Cl)c1	52*	7	2	73*	70*	17	17	67*	45	51*
O=C(Nc1ccc(N2CCOCC2)cc1)c1ccc([N+](=O)[O-])o1	5	33	1	38	35	/	/	/	/	/
CCN(CC)S(=O)(=O)c1ccc(NC(=O)c2ccccn2)cc1	39	12	1	59*	64*	49	48	81*	68*	57*
COc1cc(C=NNc2ccccc2)ccc1OC(=O)c1ccccc1	/	4	4	/	/	/	/	/	/	/
COc1ccc(OC)c(C(=O)NC(CC(N)=O)c2ccc(N3CCN(c4ccccn4)CC3)c([N+](=O)[O-])c2)c1 (centres undefined)	-8	4	4	-8	-16	/	/	/	/	/
COc1ccccc1C(=O)NCCC(=O)NNC(=O)Cn1ccc(C(F)(F)F)n1	-8	6	3	14	-8	/	/	/	/	/
COc1ccc(C(=O)N(C)Cc2ccc(C)o2)cc1OC1CCN(C(C)=O)CC1	-6	1	-4	-16	-11	/	/	/	/	/
COc1cccc(/C=N/Nc2ncnc(N)c2[N+](=O)[O-])c1OC	17	20	2	72*	68*	38	46	64*	77*	21
CC(=O)Oc1ccc2nc(/C=C/c3ccccc3)oc(=O)c2c1	77*	-198	-38	72*	36	16	22	49	62*	52*
Cc1cccc(C)c1NC(=O)C1(C)CSCC(=O)N1CCCN1CCOCC1 (centres undefined)	/	25	1	/	/	/	/	/	/	/
